Compound activity deposited in PubChem BioAssay by several laboratories.
Shown are actives, neighbours in structure and some others; about 4.2% of the full set was active somewhere.
HDAC3 inhib: HDAC3 deacetylase inhibitors, primary screen, biochemical, fluorescence, cell-free homogeneous; Histone deacetylase 3 (Homo sapiens), O15379; recombinant HDAC3, fluorogenic peptide/trypsin coupled; inhibition, % at 8.3 µM; 0.15% of 320,000 active; in the data active = inhibition above about 26%, passing the limit was not always enough; inconclusive = no clear call, values can overlap the other calls
Fh CTSL1 inh: Fasciola hepatica cathepsin L1 inhibitors, primary screen, counter-screen for PFM18AAP inhibitor project, biochemical, QFRET, fluorogenic peptide substrate. recombinant F. hepatica cathepsin L1, Z-Leu-Arg-MCA fluorescence. inhibition, % at 5.96 µM. 0.49% of 300,000 active;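 active = inhibition above the mean of all tested compounds plus 3 SD, set per screening campaign, cut at about 17% in these data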
AHR activator: AHR activators, primary screen, cell-based, luminescence, luciferase reporter, human; Aryl hydrocarbon receptor (Homo sapiens), P35869; AHR-responsive luciferase reporter cells; activation, % at 5 µM; 2.5% of 320,000 active; AID 2796, 2010; in the data active = activation above about 47%
Target sequence (P35869 whole entry, looked up): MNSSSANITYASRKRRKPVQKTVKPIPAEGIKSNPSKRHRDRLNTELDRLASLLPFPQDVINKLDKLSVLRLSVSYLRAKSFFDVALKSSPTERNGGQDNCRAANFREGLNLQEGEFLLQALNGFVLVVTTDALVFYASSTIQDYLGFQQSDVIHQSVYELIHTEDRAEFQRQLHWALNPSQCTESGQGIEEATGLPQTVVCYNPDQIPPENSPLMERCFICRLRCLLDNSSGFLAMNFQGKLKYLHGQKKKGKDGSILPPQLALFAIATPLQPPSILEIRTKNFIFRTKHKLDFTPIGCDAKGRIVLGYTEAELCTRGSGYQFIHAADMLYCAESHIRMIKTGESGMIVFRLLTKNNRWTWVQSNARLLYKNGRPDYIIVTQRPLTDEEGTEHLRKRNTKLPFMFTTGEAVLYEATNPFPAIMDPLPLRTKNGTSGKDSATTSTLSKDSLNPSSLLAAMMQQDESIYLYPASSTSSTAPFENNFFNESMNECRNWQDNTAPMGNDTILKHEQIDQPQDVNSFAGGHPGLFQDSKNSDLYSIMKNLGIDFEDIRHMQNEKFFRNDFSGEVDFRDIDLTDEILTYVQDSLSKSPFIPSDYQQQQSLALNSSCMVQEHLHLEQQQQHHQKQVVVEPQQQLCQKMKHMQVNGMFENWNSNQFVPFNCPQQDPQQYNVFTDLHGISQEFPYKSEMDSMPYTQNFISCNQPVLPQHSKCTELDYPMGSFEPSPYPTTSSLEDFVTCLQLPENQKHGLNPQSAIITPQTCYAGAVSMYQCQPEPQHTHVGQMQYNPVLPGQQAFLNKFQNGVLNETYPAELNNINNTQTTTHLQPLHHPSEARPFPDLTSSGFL
SENP1 FRET inh: human SENP1 catalytic domain inhibitors, primary screen, biochemical, FRET, uHTS | inhibition, % at 10 µM | 0.21% of 360,000 active | recombinant SENP1 catalytic domain, CyPet-SUMO1-YPet FRET cleavage;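 active = inhibition at least 30% at 10 µM, raw YFP signal under a set limit, fluorescence ratio 0.5 to 1.5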
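material = recombinant human SENP1 catalytic domain, His6-tagged | quantity = 20 pM enzyme | reagent = 25 nM SUMO1 FRET substrate | compound dosing = 10 µM single point, 0.5% DMSO | timing = 50 min enzyme reaction, room temperature, light-protected | detection = FRET, CFP and YFP emission | control set = no-enzyme low, enzyme-DMSO high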
PfM18AAP inh: PfM18AAP inhibitors, malaria aminopeptidase, primary screen, biochemical, QFRET, recombinant enzyme; inhibition, % at 7.35 µM; M18 aspartyl aminopeptidase (Plasmodium falciparum 3D7); AID 1822, 2009; H-Glu-NHMec fluorogenic cleavage; 1.2% of 290,000 active;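 active = inhibition above the campaign mean inhibition over all tested compounds plus 3 SD, cut at about 28% in these data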
GAA850 FXN act: FXN promoter activators, primary screen, cell-based, luciferase luminescence, HEK293 lucGAA850; HEK293 lucGAA850 FXN promoter luciferase reporter, 24 h; percent of 10 µM SAHA response; activation, % at 6 µM; 0.56% of 360,000 active; AID 540364, 2011;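 active = activation above the average of all compounds screened plus 3 SD, cutoff fixed separately per campaign, cut at about 7.5% in these data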
GAA30 FXN cntr: GAA30 FXN promoter activators, confirmation, counter-screen for GAA850 frataxin promoter activator project, cell-based, luminescence, HEK293, lucGAA30, triplicate; shares compounds with GAA850 FXN act; activation, % at 6 µM; HEK293 lucGAA30 FXN promoter luciferase, 24 h; DMSO = 0%, 5 µM ipriflavone = 100%; 66% of 1,900 active;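 active = mean activation above the mean of solvent-only control wells plus 3 SD, cut at about 22% in these data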;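 note: counterscreen of GAA850 promoter hits where activity marks nonselective or luminescence artifacts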
FXN GAA850 conf: FXN GAA850 promoter activators in reporter cells, confirmation, cell-based, luminescence, HEK293 lucGAA850, triplicate | shares compounds with GAA850 FXN act | HEK293 lucGAA850 FXN promoter luciferase reporter, 24 h; 100% = activation by SAHA | activation, % at 6 µM | 86% of 1,900 active;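 active = mean activation above a set limit taken from the primary screen, cut at about 8% in these data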
Hits are given with their value; n = inactive; u = inconclusive; x = no result shown.

SMILES	HDAC3 inhib	Fh CTSL1 inh	AHR activator	SENP1 FRET inh	PfM18AAP inh	GAA850 FXN act	GAA30 FXN cntr	FXN GAA850 conf
CCOc1ccc(-c2nc(CCl)cs2)cc1	x	n	n	n	n	7.6	114	37
O=C1[C@H]2[C@@H](c3ccc(Cl)cc3)N3C(=O)N(c4cccc(Cl)c4)C(=O)[C@@]3(Cc3ccccc3)[C@H]2C(=O)N1C1CCCCC1	n	n	n	n	x	8.2	n	n
COc1ccccc1-c1ccc2c(c1)C(C)(Cc1cccc(F)c1)C(=O)N2 (centres undefined)	x	x	x	n	x	11	n	12
CC(NC(=O)c1cc(S(=O)(=O)N(C)C)ccc1N1CCCC1)C1CC2CCC1C2 (centres undefined)	x	n	n	n	n	10.8	31.0	13.1
CN(/N=C/c1ccncc1)c1cnc2ccccc2n1	n	n	n	n	n	9.6	104.8	29.2
Fc1cccc(Cn2ccc(-c3ccc4c(c3)OCO4)n2)c1	n	n	n	n	n	9.4	84.2	25.4
COc1ccc(NC(=O)C2(C)CCN2C(=O)CC2CCCC2)cc1OC (centres undefined)	x	x	x	n	x	n	x	x
CC(OC(=O)c1ccccc1C(=O)N(C)c1ccccc1)C(=O)Nc1ccc(C(N)=O)cc1 (centres undefined)	n	n	n	n	x	n	x	x
Oc1ccc(Nc2ccnc3cc(Cl)ccc23)cc1	n	n	n	n	n	10	39	11
Cn1c(=O)oc2cc(S(=O)(=O)N3CCC(C(=O)NCc4ccc(F)cc4)CC3)ccc21	n	n	n	n	n	11	n	n
O=c1[nH]ncc(N/N=C\c2cccnc2)c1Cl	n	n	n	n	n	n	x	x
O=C1c2cc([N+](=O)[O-])cc3cc([N+](=O)[O-])cc(c23)C(=O)N1c1ccccn1	n	n	n	n	n	8.2	n	17.3
CCN(C(=O)c1ccco1)c1nc(-c2ccc(OC)cc2)cs1	n	n	n	n	n	8.3	110	37
CCOC(=O)CNC(=O)c1sc2ncnc(N3CCc4ccccc4C3)c2c1C	n	n	n	n	n	n	x	x
COCCN(C(=S)Nc1c(C)cccc1C)C(C)c1cccnc1 (centres undefined)	n	n	n	n	n	n	x	x
Cc1ccc(-c2nn3c(C)nnc3s2)cc1NC(=O)c1ccco1	n	n	n	n	n	14	26	n
C/C(=N\OC(=O)NC(C)C)c1sc(-c2ccccc2)nc1C	n	n	n	n	n	n	x	x
Cc1csc(NC(=O)CSc2ccccc2F)n1	n	n	n	n	n	12	78	25
Oc1ccc(/C=N/Nc2ccnc3cc(Cl)ccc23)c(O)c1	n	n	n	n	n	12	60	19
O=C(N/N=C/c1ccccc1)c1ccco1	n	n	n	n	n	n	x	x
Cc1ccc(C(=O)Nc2ccc3c(c2)OCCO3)cc1	n	x	x	n	n	n	x	x
Nc1ccccc1C#CC(=O)c1ccccc1	n	n	n	n	n	14	n	n
O=C(OC(C(=O)Nc1ccc(Cl)cc1C(F)(F)F)c1ccccc1)c1c(Cl)cccc1Cl (centres undefined)	n	n	n	n	n	11	n	11
Brc1ccc(-c2nnc(-c3ccccc3Br)o2)cc1	n	n	n	n	n	n	x	x
